Experimental data as given in paper PMC10765384 (Bioorganic chemistry, 2023).
Like-named read-outs stand apart in the source and are kept apart here.

Tests used:
[1] = system: HBV DNA replication in HepAD38 cells; assay: Anti-HBV activity, 7-day assay in HepAD38 cells; format: cell-based, hepatitis B virus; conditions: for EC50: read-out: Anti-HBV activity EC50; for EC90: read-out: Anti-HBV activity EC90
[2] = system: human peripheral blood mononuclear (PBM) cells; assay: Cytotoxicity, CellTiter 96 assay in PBM cells; format: cell-based; conditions: read-out: Cytotoxicity CC50 PBM; PBM cells
In short: (§1)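 Colorimetric non-radioactive cell proliferation read-out (CellTiter 96). CC50 is the test compound concentration that inhibited cell growth by 50%.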

[3] = system: human T lymphoblast (CEM) cells; assay: Cytotoxicity, CellTiter 96 assay in CEM cells; format: cell-based; conditions: read-out: Cytotoxicity CC50 CEM; CEM cells
In short: as §1

[4] = system: African green monkey kidney (Vero) cells; assay: Cytotoxicity, CellTiter 96 assay in Vero cells; format: cell-based; conditions: read-out: Cytotoxicity CC50 Vero; Vero cells
In short: as §1

[5] = system: human hepatocellular carcinoma (HepG2) cells; assay: Cytotoxicity, CellTiter 96 assay in HepG2 cells; format: cell-based; conditions: read-out: Cytotoxicity CC50 HepG2; HepG2 cells
In short: as §1

Formation of glutathione = format: in vitro ADME; conditions: human liver microsomes 1 mg/mL, 1 mM GSH, 60 min, 37°C
hERG = hERG (Homo sapiens, UniProt Q12809); assay: hERG inhibition, automated patch clamp in CHO cells; format: cell-based; conditions: room temperature
In short: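 Test article was applied at concentrations up to 10 μM, with n ≥ 3 per compound.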

CYP 1A2 = target: T1, CYP 1A2 (Homo sapiens, UniProt P05177); assay: CYP inhibition in human liver microsomes; format: in vitro ADME
T1 sequence (P05177 1-516): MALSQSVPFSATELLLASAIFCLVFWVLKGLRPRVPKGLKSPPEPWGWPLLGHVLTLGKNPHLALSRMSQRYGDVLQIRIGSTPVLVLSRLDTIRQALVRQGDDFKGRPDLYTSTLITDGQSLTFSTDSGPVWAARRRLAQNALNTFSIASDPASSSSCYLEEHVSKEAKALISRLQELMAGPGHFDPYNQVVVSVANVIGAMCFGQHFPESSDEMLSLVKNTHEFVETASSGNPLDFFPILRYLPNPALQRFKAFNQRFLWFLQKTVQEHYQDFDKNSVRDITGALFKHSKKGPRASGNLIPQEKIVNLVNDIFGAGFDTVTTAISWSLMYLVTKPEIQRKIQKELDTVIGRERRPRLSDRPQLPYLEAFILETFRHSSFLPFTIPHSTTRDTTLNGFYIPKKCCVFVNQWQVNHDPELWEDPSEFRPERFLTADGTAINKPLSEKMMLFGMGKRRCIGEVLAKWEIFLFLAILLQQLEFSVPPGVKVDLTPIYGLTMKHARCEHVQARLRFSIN
In short: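 Known CYP450 probe substrates were incubated with human liver microsomes (0.05–0.2 mg/mL), 1 mM NADPH, 100 mM potassium phosphate pH 7.4 and 3 mM MgCl2 at 37°C, with or without 10 μM test compound, in duplicate. Reactions were quenched with a solution containing internal standards. Each substrate's signature metabolite was quantified by LC/MS/MS.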

CYP 2B6 = target: T2, CYP 2B6 (Homo sapiens, UniProt P20813); assay: CYP inhibition in human liver microsomes; format: in vitro ADME
T2 sequence (P20813 1-491): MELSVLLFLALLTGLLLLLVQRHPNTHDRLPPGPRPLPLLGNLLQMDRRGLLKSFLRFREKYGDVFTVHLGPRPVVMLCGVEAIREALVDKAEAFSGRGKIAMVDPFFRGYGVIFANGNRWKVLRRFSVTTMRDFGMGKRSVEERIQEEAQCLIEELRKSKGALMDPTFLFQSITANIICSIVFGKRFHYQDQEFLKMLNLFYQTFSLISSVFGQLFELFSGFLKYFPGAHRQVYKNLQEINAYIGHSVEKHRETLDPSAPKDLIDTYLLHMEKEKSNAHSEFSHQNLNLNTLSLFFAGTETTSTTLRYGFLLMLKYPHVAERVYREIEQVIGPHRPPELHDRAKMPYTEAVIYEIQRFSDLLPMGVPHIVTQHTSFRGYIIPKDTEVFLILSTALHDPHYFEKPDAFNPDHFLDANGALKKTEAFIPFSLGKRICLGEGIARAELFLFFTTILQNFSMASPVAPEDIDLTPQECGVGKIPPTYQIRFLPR

CYP 2C8 = target: T3, CYP 2C8 (Homo sapiens, UniProt P10632); assay: CYP inhibition in human liver microsomes; format: in vitro ADME
T3 sequence (P10632 1-490): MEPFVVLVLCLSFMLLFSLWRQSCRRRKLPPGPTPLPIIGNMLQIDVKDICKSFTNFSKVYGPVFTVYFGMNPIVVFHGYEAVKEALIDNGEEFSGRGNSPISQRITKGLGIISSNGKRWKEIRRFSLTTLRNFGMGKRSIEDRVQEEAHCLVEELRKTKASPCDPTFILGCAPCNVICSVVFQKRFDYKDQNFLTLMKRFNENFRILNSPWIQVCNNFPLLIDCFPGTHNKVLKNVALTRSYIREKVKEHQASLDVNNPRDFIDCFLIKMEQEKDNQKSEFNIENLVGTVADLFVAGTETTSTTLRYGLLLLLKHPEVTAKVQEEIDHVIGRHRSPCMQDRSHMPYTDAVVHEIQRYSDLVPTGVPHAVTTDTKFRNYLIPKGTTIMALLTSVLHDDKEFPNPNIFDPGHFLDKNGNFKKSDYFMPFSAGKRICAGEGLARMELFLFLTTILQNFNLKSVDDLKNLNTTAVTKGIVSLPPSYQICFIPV

CYP 2C9 = CYP 2C9 (Homo sapiens, UniProt P11712); assay: CYP inhibition in human liver microsomes; format: in vitro ADME
CYP 2C19 = CYP 2C19 (Homo sapiens, UniProt P33261); assay: CYP inhibition in human liver microsomes; format: in vitro ADME
CYP 2D6 = CYP 2D6 (Homo sapiens, UniProt P10635); assay: CYP inhibition in human liver microsomes; format: in vitro ADME
CYP 3A4 = CYP 3A4 (Homo sapiens, UniProt P08684); assay: CYP inhibition in human liver microsomes; format: in vitro ADME; conditions: for CYP Inhibition (% at 10 μM) 3A4-M: midazolam substrate; for CYP Inhibition (% at 10 μM) 3A4-T: testosterone substrate
Caco-2 cell monolayer = assay: Cell permeability across Caco-2 cell monolayer; format: in vitro ADME
In short: (§2)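 Bidirectional transport of 2 μM test compound across Caco-2 monolayers at pH 7.4, in duplicate, with final DMSO below 1%. Plates were held 2 hr at 37°C, 5% CO2, saturated humidity, without shaking. Starting, donor and receiver solutions were analysed by LC/MS/MS. Lucifer yellow rejection after transport checked monolayer integrity.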

[6] = Liver microsome stability, mouse; format: in vitro ADME
In short: (§3)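 Test compound (1 μM), alone or with ritonavir at 0.3, 1 or 3 μM, was incubated with 1 mg/mL mouse or human liver microsomes in 100 mM potassium phosphate pH 7.4 with 5 mM MgCl2. NADPH (final 1 mM) started the reaction at 37°C. Aliquots at 0–90 min were quenched in ice-cold methanol, centrifuged, diluted 1:1 with water, and analysed by LC-MS/MS. Propranolol was the positive control.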

[7] = Liver microsome stability, human; format: in vitro ADME
In short: as §3

HBV = conditions: humanized mouse model, in combination with entecavir; ref [7],[8]; cited from earlier work
[8] = Cytotoxicity, CellTiter 96 assay in PBM cells; format: cell-based, human; conditions: human, peripheral blood mononuclear (PBM) cells
In short: as §1

[9] = Cytotoxicity, CellTiter 96 assay in CEM cells; format: cell-based, human; conditions: human, T lymphoblast (CEM) cells
In short: as §1

[10] = Cytotoxicity, CellTiter 96 assay in Vero cells; format: cell-based, African green monkey; conditions: African green monkey, kidney (Vero) cells
In short: as §1

[11] = Cytotoxicity, CellTiter 96 assay in HepG2 cells; format: cell-based, human; conditions: human, hepatocellular carcinoma (HepG2) cells
In short: as §1

[12] = Cell permeability across Caco-2 cell monolayer; format: in vitro ADME; conditions: human
In short: as §2

[13] = HepAD38 cells, 7-day assay, HBV DNA
[14] = Hepatitis B virus, HePAD38, 168 h

Chain of CYP 3A4 (P08684 whole entry): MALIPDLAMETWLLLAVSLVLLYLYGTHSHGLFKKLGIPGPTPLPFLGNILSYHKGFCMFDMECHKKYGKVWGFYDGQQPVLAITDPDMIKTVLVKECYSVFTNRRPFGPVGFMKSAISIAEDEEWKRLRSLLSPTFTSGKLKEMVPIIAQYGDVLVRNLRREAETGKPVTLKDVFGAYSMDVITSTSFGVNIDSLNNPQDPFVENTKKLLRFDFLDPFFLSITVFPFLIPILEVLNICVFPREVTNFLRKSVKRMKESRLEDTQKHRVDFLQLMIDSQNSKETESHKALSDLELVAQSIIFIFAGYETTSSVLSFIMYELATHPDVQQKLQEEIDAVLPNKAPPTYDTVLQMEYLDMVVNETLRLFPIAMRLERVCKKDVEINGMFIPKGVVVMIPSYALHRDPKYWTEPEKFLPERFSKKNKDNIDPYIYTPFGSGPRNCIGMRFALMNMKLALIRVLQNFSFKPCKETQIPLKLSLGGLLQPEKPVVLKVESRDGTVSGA
Chain of CYP 2D6 (P10635 whole entry): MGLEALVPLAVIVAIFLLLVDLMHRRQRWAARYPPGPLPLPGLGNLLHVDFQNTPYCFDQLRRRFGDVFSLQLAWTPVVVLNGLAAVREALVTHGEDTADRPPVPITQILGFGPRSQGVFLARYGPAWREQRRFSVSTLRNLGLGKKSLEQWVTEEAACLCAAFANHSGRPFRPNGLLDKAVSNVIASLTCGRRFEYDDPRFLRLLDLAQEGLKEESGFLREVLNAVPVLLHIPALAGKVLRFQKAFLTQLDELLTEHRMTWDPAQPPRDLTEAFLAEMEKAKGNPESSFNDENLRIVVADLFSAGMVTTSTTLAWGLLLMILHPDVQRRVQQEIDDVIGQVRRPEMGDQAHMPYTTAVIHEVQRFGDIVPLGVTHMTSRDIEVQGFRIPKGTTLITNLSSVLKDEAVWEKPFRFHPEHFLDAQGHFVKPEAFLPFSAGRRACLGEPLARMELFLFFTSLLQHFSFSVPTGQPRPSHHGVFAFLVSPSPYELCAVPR
Chain of CYP 2C9 (P11712 whole entry): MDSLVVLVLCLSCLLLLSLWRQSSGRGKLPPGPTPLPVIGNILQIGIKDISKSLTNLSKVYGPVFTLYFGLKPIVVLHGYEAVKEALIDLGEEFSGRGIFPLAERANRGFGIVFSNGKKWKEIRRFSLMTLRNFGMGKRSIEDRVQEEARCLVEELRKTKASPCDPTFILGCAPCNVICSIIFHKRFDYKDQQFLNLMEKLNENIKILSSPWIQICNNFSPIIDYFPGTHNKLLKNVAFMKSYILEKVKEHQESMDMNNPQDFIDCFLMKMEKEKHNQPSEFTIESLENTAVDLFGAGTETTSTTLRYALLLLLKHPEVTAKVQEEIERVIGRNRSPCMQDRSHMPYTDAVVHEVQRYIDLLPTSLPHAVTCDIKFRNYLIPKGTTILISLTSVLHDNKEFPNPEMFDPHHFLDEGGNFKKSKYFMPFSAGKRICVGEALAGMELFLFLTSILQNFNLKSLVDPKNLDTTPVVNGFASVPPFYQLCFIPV
Chain of CYP 2C19 (P33261 whole entry): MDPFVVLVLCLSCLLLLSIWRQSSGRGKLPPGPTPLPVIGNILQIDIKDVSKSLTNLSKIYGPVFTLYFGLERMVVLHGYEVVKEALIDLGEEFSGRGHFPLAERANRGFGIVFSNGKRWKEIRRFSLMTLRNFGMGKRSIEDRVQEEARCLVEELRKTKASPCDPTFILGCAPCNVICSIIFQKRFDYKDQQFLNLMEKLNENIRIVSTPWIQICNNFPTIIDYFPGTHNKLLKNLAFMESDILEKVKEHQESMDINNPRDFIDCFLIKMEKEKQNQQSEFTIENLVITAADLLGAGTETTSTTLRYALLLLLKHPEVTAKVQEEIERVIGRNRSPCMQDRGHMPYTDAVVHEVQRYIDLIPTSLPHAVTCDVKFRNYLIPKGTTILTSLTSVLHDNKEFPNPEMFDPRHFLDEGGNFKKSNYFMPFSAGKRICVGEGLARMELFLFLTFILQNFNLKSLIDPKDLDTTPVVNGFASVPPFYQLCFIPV
Chain of hERG (Q12809 whole entry): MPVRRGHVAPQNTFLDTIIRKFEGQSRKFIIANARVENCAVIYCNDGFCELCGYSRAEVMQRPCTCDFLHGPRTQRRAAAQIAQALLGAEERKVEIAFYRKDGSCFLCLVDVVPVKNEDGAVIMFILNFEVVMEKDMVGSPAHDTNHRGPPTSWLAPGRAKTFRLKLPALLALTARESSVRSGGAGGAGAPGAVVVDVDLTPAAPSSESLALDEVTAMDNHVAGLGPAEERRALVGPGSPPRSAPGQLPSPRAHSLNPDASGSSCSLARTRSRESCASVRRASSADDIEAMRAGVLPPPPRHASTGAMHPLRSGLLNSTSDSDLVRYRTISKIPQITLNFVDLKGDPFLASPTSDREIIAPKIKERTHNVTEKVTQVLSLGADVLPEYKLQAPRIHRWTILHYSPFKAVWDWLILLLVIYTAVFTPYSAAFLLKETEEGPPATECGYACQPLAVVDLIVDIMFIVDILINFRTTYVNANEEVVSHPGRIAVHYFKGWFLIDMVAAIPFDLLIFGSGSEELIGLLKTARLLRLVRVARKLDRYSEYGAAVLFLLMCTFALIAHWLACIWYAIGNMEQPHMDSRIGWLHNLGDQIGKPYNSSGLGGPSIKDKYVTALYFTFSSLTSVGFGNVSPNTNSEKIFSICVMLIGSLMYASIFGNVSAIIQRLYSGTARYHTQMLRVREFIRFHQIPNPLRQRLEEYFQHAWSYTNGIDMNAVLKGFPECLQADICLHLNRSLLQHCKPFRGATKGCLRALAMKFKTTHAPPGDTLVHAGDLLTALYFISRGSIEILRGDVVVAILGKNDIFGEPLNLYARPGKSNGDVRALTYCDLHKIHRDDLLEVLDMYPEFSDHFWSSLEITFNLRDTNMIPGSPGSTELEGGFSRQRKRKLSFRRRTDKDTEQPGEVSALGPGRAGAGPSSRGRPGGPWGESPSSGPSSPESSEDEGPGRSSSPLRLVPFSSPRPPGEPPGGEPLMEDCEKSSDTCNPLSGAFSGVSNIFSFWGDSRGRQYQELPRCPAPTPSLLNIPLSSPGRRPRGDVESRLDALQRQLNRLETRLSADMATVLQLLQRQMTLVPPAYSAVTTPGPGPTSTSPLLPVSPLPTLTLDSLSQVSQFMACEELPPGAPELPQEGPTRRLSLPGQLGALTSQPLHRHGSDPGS

C#CCNC(=O)C(=O)c1c(C)c(C(=O)Nc2ccc(F)c(F)c2)n(C)c1C [GLP-26, reference compound]
EC50 [1, 13]: 4.6 ± 2 nM | EC90 [1, 13]: 0.0168 ± 0.0071 µM | CC50 [2]: > 100 µM | CC50 [3]: > 100 µM | CC50 [4]: 46 ± 30 µM | CC50 [5]: > 100 µM | GSH % Reactive metabolites at 25 μM (Formation of glutathione): 0.8% | hERG % Inhibition at 10 μM (hERG): 46.6% | CYP Inhibition (% at 10 μM) 1A2 (CYP 1A2): −9.6% | CYP Inhibition (% at 10 μM) 2B6 (CYP 2B6): −1.6% | CYP Inhibition (% at 10 μM) 2C8 (CYP 2C8): 54% | CYP Inhibition (% at 10 μM) 2C9 (CYP 2C9): 11.7% | CYP Inhibition (% at 10 μM) 2C19 (CYP 2C19): 15.9% | CYP Inhibition (% at 10 μM) 2D6 (CYP 2D6): 9.5% | CYP Inhibition (% at 10 μM) 3A4-M (CYP 3A4): −7.2% | CYP Inhibition (% at 10 μM) 3A4-T (CYP 3A4): 8.3% | Permeability A-B (Caco-2 cell monolayer; Caco-2, 2 μM, pH 7.4, 2 hr, A-B): 23.5 10^−6 cm/s | Permeability B-A (Caco-2 cell monolayer; Caco-2, 2 μM, pH 7.4, 2 hr, B-A): 22.8 10^−6 cm/s | Mean Recovery % A-B (Caco-2 cell monolayer; Caco-2, A-B): 86.3% | Mean Recovery % B-A (Caco-2 cell monolayer; Caco-2, B-A): 98.7% | Liver microsome stability t1/2 Mouse ([6]; mouse liver microsomes 1 mg/mL, compound alone): 41 min | Liver microsome stability t1/2 Human ([7]; human liver microsomes 1 mg/mL, compound alone): >60 min | antiviral response (HBV): sustained antiviral response up to 12 weeks post treatment

C#CCn1c(C)c(C(=O)C(=O)NC(C)(C)C#C)c(C)c1C(=O)Nc1ccc(F)c(F)c1 [Compound 10a, N-(3,4-Difluorophenyl)-3,5-dimethyl-4-(2-((2-methylbut-3-yn-2-yl)amino)-2-oxoacetyl)-1-(prop-2-yn-1-yl)-1H-pyrrole-2-carboxamide]
EC50 [1, 14]: 0.02 ± 0.03 nM | EC90 [1, 14]: 0.0016 ± 0.0008 µM | CC50 [8]: > 100 µM | CC50 [9]: > 100 µM | CC50 [10]: > 100 µM | CC50 [11]: > 100 µM | CYP Inhibition (% at 10 μM) 1A2 (CYP 1A2): 9% | CYP Inhibition (% at 10 μM) 2B6 (CYP 2B6): 5% | CYP Inhibition (% at 10 μM) 2C8 (CYP 2C8): 95% | CYP Inhibition (% at 10 μM) 2C9 (CYP 2C9): 40% | CYP Inhibition (% at 10 μM) 2C19 (CYP 2C19): 34% | CYP Inhibition (% at 10 μM) 2D6 (CYP 2D6): 8% | CYP Inhibition (% at 10 μM) 3A4-M (CYP 3A4): 40% | CYP Inhibition (% at 10 μM) 3A4-T (CYP 3A4): 40% | Papp A→B at 2 h, 2 μM ([12]; Caco-2, pH 7.4): 33.5 ×10⁻⁶ cm/s | Papp B→A at 2 h, 2 μM ([12]; Caco-2, pH 7.4): 10.9 ×10⁻⁶ cm/s | recovery at 2 h, 2 μM ([12]; Caco-2, pH 7.4, Mean Recovery % A-B, Caco-2, A-B): 100% | recovery at 2 h, 2 μM ([12]; Caco-2, pH 7.4, Mean Recovery % B-A, Caco-2, B-A): 74.6% | fold improvement of half-life on co-incubation with ritonavir ([6]; mouse liver microsomes, ritonavir at ratios up to 1/3): 45 fold | half-life at 1 μM ([6]; mouse, mouse liver microsomes, pH 7.4): 2.4 min | fold improvement of half-life on co-incubation with ritonavir ([7]; human liver microsomes, ritonavir at ratios up to 1/3): two-fold | half-life at 1 μM ([7]; human, human liver microsomes, pH 7.4): 9 min
